# A selection: hits, their analogues and other compounds. The true share with any hit is near 2.5%.
# Bfl-1 A1 inh: inhibitors of the anti-apoptotic protein A1, read as caspase activation; actives 0.066% (n = 330,000); caspase activation, % (no concentration beside the values); MEF A1-2A-BIM cells, Caspase-Glo 3/7 luminescence, 3 h; percent of clofoctol response, vehicle zero;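 active means over half of replicate activation scores above 10%, or exactly half above 10 with the replicate mean above 10; inconclusive means replicate mean below 10 yet half the replicates above 10; inactive means over half of replicates below 10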
# sPLA2-III inh: Blocks human group III sPLA2 activity; Q9NZ20; QFRET BODIPY PC-A2 liposome hydrolysis, fluorescence; inhibition, % at 12.2 µM; actives 0.56% (n = 370,000);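 active means inhibition above mean plus 3 SD of compounds lying within the high and low control bounds, cut at about 19% in these data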;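 further: 0% = median of test compound wells and 100% = no enzyme DMSO wells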
# MC4R antagonist: antagonists of human melanocortin 4 receptor (MC4R) | actives 0.48% (n = 360,000) | inhibition, % at 6.5 µM | MC4R-expressing cells, MTII-stimulated cAMP, LANCE TR-FRET;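 active means inhibition above its plate's cutoff, the mean of tested wells on that plate plus 3 SD, cut at about 29% in these data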;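 further: 0% = Melanotan II alone and 100% = Melanotan II plus saturating MCL0020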
#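 System: U2OS-MC4R stable cell line; Technique: Eu-cAMP/anti-cAMP TR-FRET, emission 671 nm; Repeats: single well per compound; Also added: Melanotan II; Dosing: one concentration, 6.5 µM nominal; Schedule: 30-min compound, 1-h challenge, 1-h detection, room temperature.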
# NTR1 agonist: agonists of human neurotensin receptor NTR1; NTR1-U2OS beta-arrestin-GFP spot imaging, agonist mode; activation, % at 20 µM; AID 493036; actives 0.17% (n = 330,000);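 active means activation at or above 40% of the spot to cytoplasm intensity ratio, with at least 20 cells analyzed; inconclusive means wells under 20 cells, flagged as cytotoxic or low count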;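 further: 0% = DMSO without peptide and 100% = 100 nM NTR1 peptide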
# Target sequence (P30989 whole entry, looked up): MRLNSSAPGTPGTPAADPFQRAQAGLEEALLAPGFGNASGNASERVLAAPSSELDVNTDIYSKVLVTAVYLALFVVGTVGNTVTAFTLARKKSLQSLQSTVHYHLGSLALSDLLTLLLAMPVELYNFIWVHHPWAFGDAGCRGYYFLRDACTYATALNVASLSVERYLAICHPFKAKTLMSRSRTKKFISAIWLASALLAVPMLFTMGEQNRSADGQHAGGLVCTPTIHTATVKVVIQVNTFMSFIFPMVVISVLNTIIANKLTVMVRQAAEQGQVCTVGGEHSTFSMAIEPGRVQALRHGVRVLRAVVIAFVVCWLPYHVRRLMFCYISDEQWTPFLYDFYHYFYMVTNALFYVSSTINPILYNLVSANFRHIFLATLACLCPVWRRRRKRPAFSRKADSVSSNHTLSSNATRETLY
# Exocytosis inh: blocks lytic granule exocytosis; TALL-104 LAMP-1 surface exposure, flow cytometry; cells stimulated with thapsigargin and PMA; inhibition, % at 10 µM; actives 0.66% (n = 360,000);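 active means inhibition above about 55%, limit read from the data; inconclusive means no clear call, values can overlap the other calls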
# MC4R barr agon: activates human MC4R beta-arrestin recruitment | P32245 | U2OS MC4R beta-arrestin complementation, luminescence; percent of melanotan II response, DMSO zero | activation, % at 8.9 µM | actives 0.98% (n = 360,000) | AID 540308;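 active means activation above a per-plate cutoff, the mean activation of sample wells on that plate plus 3 SD, cut at about 8% in these data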
# MC4R barr conf: human MC4R beta-arrestin agonism confirmation | actives 31% (n = 2,400) | shares compounds with MC4R barr agon | activation, % at 8.9 µM | U2OS MC4R beta-arrestin recruitment, luminescence; scaled DMSO 0%, Melanotan II 100% | AID 602192;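 active means mean activation across replicates above the hit cutoff set in the earlier primary screen, cut at about 8% in these data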
# MOR-DOR barr ag: counter-screen for MC4R agonists: agonists of mu-delta opioid heterodimer. shares compounds with MC4R barr agon. U2OS PathHunter beta-arrestin, beta-gal luminescence; percent of deltorphin B response, DMSO zero. activation, % at 9.2 µM. actives 5.8% (n = 2,400). AID 602194;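 active means mean activation across replicates exceeds the hit threshold derived in the earlier primary screen, cut at about 18% in these data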;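 further: 100% = deltorphin B at 0.9 µM final and 0% = DMSO alone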
# An asterisk follows results filed as active; ? = inconclusive; . = no result given.
SMILES,Bfl-1 A1 inh,sPLA2-III inh,MC4R antagonist,NTR1 agonist,Exocytosis inh,MC4R barr agon,MC4R barr conf,MOR-DOR barr ag
O=C(Nc1ccc(NC(=O)c2sc3ccccc3c2Cl)cc1Cl)c1ccco1,0,-3,0,2,1,36*,8.8*,3
COc1ccc(/C=N/NC(=O)c2ccc(COc3ccccc3Cl)o2)c(OC)c1C,2,-2,-3,10,-2,17*,18*,10
COC(=O)c1ccc(C2C(Oc3ccccc3)C(=O)N2CCc2ccc(F)cc2)cc1 (stereo not given),0,1,11,15,-1,20*,3,5
CC(=NNC(=O)c1ccncc1)c1ccccc1O,.,2,9,.,-2,0,.,.
CC(=O)CC[C@H]1CC[C@]2(CCCN(C(=O)C(C)(C)C)C2)O1,.,3,.,.,.,.,.,.
CCOC(=O)C1=C(C)N(C)C(=S)NC1c1c(OCC)ccc2ccccc12 (stereo not given),0,5,-1,1,25,21*,-1,6
CC(C)c1ccc(NC(=O)C2CCN(c3ncnc4c3nc3n4CCCCC3)CC2)cc1,0,-7,25,14,-8,27*,1,15
COc1cccc(Nc2nc(C(N)CCc3ccccc3)cs2)n1 (stereo not given),.,9,-22,.,-4,16*,12*,13
OCC1(CCc2ccccc2)CCCN(C/C=C/c2ccccc2)C1 (stereo not given),0,-11,0,2,-6,4,.,.
Cc1ccccc1Cn1ccc(NC(=O)c2cc3nc(-c4ccco4)cc(C(F)(F)F)n3n2)n1,0,-3,11,9,0,15*,-1,5
Cc1cccc(N)c1-c1c(C)cccc1N,0,7,16,0,-1,5,.,.
CCN(CC)c1ccc(C=Nn2c(-c3cc(C)[nH]n3)n[nH]c2=S)cc1,.,7,.,.,.,.,.,.
Cc1ccc(/C=C2/SC(=O)N(CC(=O)N3CCOCC3)C2=O)s1,-1,8,-14,0,?,-3,.,.
Nc1c(C(=O)Nc2ccccc2Cl)nnn1-c1ccc2c(c1)OCCO2,0,-8,9,6,47,16*,2,4
Oc1oc(-c2ccccc2Br)nc1C=Nc1ccc(Br)cn1,0,0,2,1,3,21*,10*,3
NC(=O)c1c(NC(=O)Cn2nc(C(=O)O)c3ccccc3c2=O)sc2c1CCC2,0,0,18,10,-1,1,.,.
COc1ccc(Nc2nc(N)nc(CSC(=S)N3CCCCC3C)n2)cc1 (stereo not given),0,-12,8,4,-4,-1,.,.
S=C(Nc1ccccc1)N1CCn2c1nc1ccccc12,0,0,-2,9,-1,24*,0,.
COc1ccc(-c2nn(-c3ccccc3)cc2/C=C/C(=O)OCC(=O)Nc2ccc(C#N)cc2)cc1,1,.,3,9,-1,10*,-1,4
Cc1cc(C)cc(C(=O)OCCCN(C)C2CN(Cc3cn(Cc4ccccc4Cl)nn3)S(=O)(=O)C2)c1 (stereo not given),.,-31,.,.,.,.,.,.
Cn1c2ccccc2c2cnn(CC(=O)Nc3cccc(F)c3)c(=O)c21,0,1,8,0,0,9.7*,1,3
Cc1ccc(NC(=O)c2cc(-c3cccc(O)c3)on2)cc1C,0,-31,5,13,-3,9.6*,-1,8
COc1ccc(-c2nnc(SCC(=O)Nc3cccc(Cl)c3)o2)cc1,-1,-1,-5,-2,10,16*,3,9
O=C1CC(SC(=Nc2ccccc2)Nc2ccccc2)C(=O)N1c1ccc(Cl)c(Cl)c1 (stereo not given),0,12,5,22,-1,9.7*,4,5
COc1cc(NC(=O)COc2ccccc2)ccc1NC(=O)c1ccco1,0,-3,4,1,7,1,.,.
SMILES,Bfl-1 A1 inh,sPLA2-III inh,MC4R antagonist,NTR1 agonist,Exocytosis inh,MC4R barr agon,MC4R barr conf,MOR-DOR barr ag
CSc1nc2ccc(NC(=O)CS(=O)(=O)c3ccccc3)cc2s1,.,-22,10,.,2,1,.,.
Cc1ccccc1NC(=O)[C@@H]1CCCN1S(=O)(=O)c1cccc2cccnc12,.,6,.,.,.,.,.,.
Cc1ccc(SCC(=O)Nc2ccc(-c3nnc(-c4ccco4)o3)cc2)cc1,-1,-11,10,1,-1,18*,9.1*,7
COc1cc(C(=O)NC2CCCCN(Cc3cccc(Cl)c3)C2=O)cc(OC)c1OC (stereo not given),.,2,.,.,.,.,.,.
Cc1cccn2c(=O)c3cc(C(=O)O)n(C)c3nc12,0,17,-9,0,-3,3,.,.
Cc1ccc(C(OCC(O)CNCc2ccc(F)cc2)c2ccccc2)cc1 (stereo not given),0,-11,7,33,18,14*,24*,14
COc1ccc(NC(=O)Nc2cccc3ccccc23)cc1OC,2,6,1,1,-2,0,.,.
COC(=O)C1=C(C)N(Cc2ccccc2)C(=S)NC1c1ccc(Cl)cc1 (stereo not given),.,7,.,.,.,.,.,.
C[C@@H]1OC(C2CCCCC2)N(C)[C@H]2C[C@H]3c4[nH]c5c(-c6ccc7c(c6)OCO7)cccc5c4CCN3C[C@@H]12 (stereo not given in full),.,1,.,.,.,.,.,.
O=C(Nc1cccc(NC(=S)NC(=O)c2cccs2)c1)c1ccccc1,0,16,6,-1,1,12*,19*,5
Cc1ccc(C(=O)c2no[n+]([O-])c2C(=O)c2ccc(C)cc2)cc1,2,5,18,8,68*,19*,5,39*
COc1ccc(-c2ccc3oc(-c4ccc(OC)cc4)c(C#CCCO)c3c2)cc1,-1,-1,-1,20,-5,11*,2,3
O=C(NC(c1ccc(Cl)cc1)c1cccnc1)C1CCN(CCOc2ccc(Cl)cc2Cl)CC1 (stereo not given),.,-16,4,.,6,18*,30*,13
COc1cc(/C=N/NC(=O)c2ccc3c(c2)OCCO3)c(Br)c(Br)c1O,-1,2,-9,1,4,-3,.,.
CCn1cc(Cl)c(C(=O)N2N=C(c3ccc4ccccc4c3)CC2c2ccccc2O)n1 (stereo not given),0,-4,17,22,18,20*,4,10
COc1ccc(CCNC(=O)C2CC3Cn4c(nc5ccccc54)C3N2Cc2ccccc2)cc1 (stereo not given),0,-1,3,0,1,-2,.,.
COc1ccc(-c2c(-c3ccc(O)cc3O)n[nH]c2C(F)(F)F)cc1,-1,-38,-5,11,-1,0,.,.
Cc1cc(-n2c(SCC(=O)NCc3cccs3)nc3n[nH]c(C)c3c2=N)ccc1Cl,0,2,17,6,2,13*,5,7

# Compound activity from PubChem BioAssay.
